The source made the active and inactive calls. The rule behind the calls is not given here.
Columns and labels:
[1] = target: T1, GABA-A receptor; anion channel (Rattus norvegicus) (UniProt O09028+P15431+P18506+P18508+P19969+P20236+P23574+P23576+P28471+P28473+P30191+P62813+P63079+P63138+Q91ZM7+Q9ES14); test: Displacement of [3H]flunitrazepam from GABA-A benzodiazepine receptor of rat cerebral cortex at 5000 nM; format: tissue-based
In short: (§1)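 Rat cerebral cortex membranes were incubated with [3H]flunitrazepam in the presence of the test agent at a single concentration (nM), run in triplicate with under 7% variation between values. Binding is reported as % inhibition of [3H]flunitrazepam binding.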

Rattus norvegicus [2] = test: Minimum effective dose (po) tested for its anxiolytic activity in rat using the shock-induced suppression of drinking (SSD) test.; format: functional; settings: read-out: MED
In short: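 Rats (n = 8 per dose) were dosed orally at one or more levels and then run in the shock-induced suppression of drinking conflict test. MED is the dose producing a significant rise (p < 0.05, Student's t test) in mean shocks accepted relative to vehicle-treated controls.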

[3] = system: GABA-A receptor; anion channel; test: Inhibition of [3H]flunitrazepam binding to GABA-A benzodiazepine receptor of rat cerebral cortex at 500 nM; format: tissue-based; in short: as §1
[4] = target: GABA-A receptor; anion channel; test: Inhibition of [3H]flunitrazepam binding to GABA-A benzodiazepine receptor of rat cerebral cortex; format: tissue-based
Rattus norvegicus [5] = test: Minimum effective dose (ip) tested for its anxiolytic activity in rat using the shock-induced suppression of drinking (SSD) test.; format: functional; settings: read-out: MED
In short: (§2)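 Shock-induced suppression of drinking (Vogel-type conflict) in rats, with compounds given intraperitoneally at one or more dose levels, 8 rats per dose. MED is the lowest dose giving a significant increase (p < 0.05, Student's t test) in the mean number of shocks taken versus vehicle control.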

Rattus norvegicus [6] = test: Minimum effective dose (ip) tested for its anxiolytic activity in rat using the shock-induced suppression of drinking (SSD) test; NS is No Significant activity at 25 mg/Kg; format: functional, organism-based; in short: as §2
[7] = system: GABA-A receptor; anion channel; test: Inhibition of [3H]flunitrazepam binding to GABA-A benzodiazepine receptor of rat cerebral cortex (Not Significant at 5000 nM); format: tissue-based; in short: as §1
Rattus norvegicus [8] = test: Minimum effective dose (ip) tested for its anxiolytic activity in rat using the shock-induced suppression of drinking (SSD) test; NS is No Significant activity at 50 mg/Kg; format: functional, organism-based; in short: as §2
Rattus norvegicus [9] = test: Minimum effective dose (ip) tested for its anxiolytic activity in rat using the shock-induced suppression of drinking (SSD) test; NS is No Significant activity at 25 mg/KG; format: functional, organism-based; in short: as §2
[10] = target: T1, GABA-A receptor; anion channel (Rattus norvegicus); test: Displacement of [3H]flunitrazepam from GABA-A benzodiazepine receptor of rat cerebral cortex at 500 nM; format: tissue-based; in short: as §1

SMILES	minimal effective dose (Rattus norvegicus [2])	IC50 [4]	further results
CCCCCn1ncc2c(N)c(C(=O)OC(C)C)c(C)nc21	50 mg/kg		inhibition [1]: 48%
C#CCN(CC#C)C(=O)c1cnc2c(cnn2CCCCC)c1N	12.5 mg/kg		IC50 [3]: Not Active
CCOC(=O)c1c(C)nc2c(cnn2CCC(C)C)c1N	100 mg/kg	39 nM	
CCOC(=O)c1c(C)nc2c(cnn2CCC(C)CC)c1N (stereo unspecified)		79 nM	minimal effective dose (Rattus norvegicus [5]): 25 mg/kg
CCCCCn1ncc2c(N)c(C(=O)N3CCCC3)cnc21			IC50 [3]: Not Active; minimal effective dose (Rattus norvegicus [5]): 50 mg/kg
CCCCCn1ncc2c(N)c(C(=O)NCC)cnc21	12.5 mg/kg	109 nM	
CCOC(=O)c1c(C)nc2c(cnn2Cc2ccccc2)c1N		156 nM	MED (Rattus norvegicus [6]): inactive
CCNc1c(C(=O)OCC)c(C)nc2c1cnn2CC			IC50 [7]: Not Active; minimal effective dose (Rattus norvegicus [5]): 25 mg/kg
CCCCCn1ncc2c(N)c(C(=O)NCc3ccccc3)cnc21	25 mg/kg	36 nM	
CCCCCn1ncc2c(N)c(C(=O)NC3CC3)cnc21	12.5 mg/kg	312 nM	
C#CCCCn1ncc2c(N)c(C(=O)OCC=C)c(C)nc21	12.5 mg/kg	5.5 nM	
CC#CCCn1ncc2c(N)c(C(=O)NCC3CC3)cnc21	3.1 mg/kg	271 nM	
CCCCCn1ncc2c(N)cc(C)nc21			inhibition [1]: 13%; minimal effective dose (Rattus norvegicus [8]): inactive
CCCCCn1ncc2c(O)c(C(=O)OCC)c(C)nc21			IC50 [3]: Not Active; minimal effective dose (Rattus norvegicus [8]): inactive
C=CCNC(=O)c1cnc2c(cnn2CCCCC)c1NCCCC			IC50 [3]: Not Active; NS (Rattus norvegicus [6]): inactive
C=CCOC(=O)c1cnc2c(cnn2CCC(C)C)c1N		5.7 nM	minimal effective dose (Rattus norvegicus [5]): 25 mg/kg
C=C(C)COC(=O)c1c(C)nc2c(cnn2CCCCC)c1N		69 nM	MED (Rattus norvegicus [6]): inactive
C=CCN(C)C(=O)c1cnc2c(cnn2CCCCC)c1N	12.5 mg/kg		IC50 [3]: Not Active
CC#CCCn1ncc2c(N)c(C(=O)OCC)c(C)nc21	25 mg/kg	590 nM	
CC#CCCn1ncc2c(N)c(C(=O)OCC3CC3)c(C)nc21	12.5 mg/kg	315 nM	
CCOC(=O)c1c(C)nc2c(cnn2CC)c1N		460 nM	minimal effective dose (Rattus norvegicus [5]): 75 mg/kg
C=CCNC(=O)c1c[n+]([O-])c2c(cnn2CCCCC)c1N	12.5 mg/kg	53 nM	
CCCCCn1ncc2c(N)c(C(=O)N(C)CCC)cnc21	6.3 mg/kg		IC50 [3]: Not Active
CCCCCCn1ncc2c(N)c(C(=O)OCC)c(C)nc21		320 nM	minimal effective dose (Rattus norvegicus [5]): 50 mg/kg
CCCCCn1ncc2c(N)c(C(=O)OCC3CC3)c(C)nc21	12.5 mg/kg	131 nM	
CCCCCn1ncc2c(N)c(C(N)=O)cnc21	12.5 mg/kg	2450 nM	
CCCCCn1ncc2c(N)c(C(=O)OCCC)c(C)nc21		50 nM	minimal effective dose (Rattus norvegicus [5]): 25 mg/kg

SMILES	minimal effective dose (Rattus norvegicus [2])	IC50 [4]	further results
C=CCOC(=O)c1c(C)nc2c(cnn2CC=C(C)C)c1N		6.4 nM	MED (Rattus norvegicus [9]): inactive
C=CCN(C)C(=O)c1cnc2c(cnn2CCC#CC)c1N	12.5 mg/kg		IC50 [3]: Not Active
CCCCCn1ncc2c(N)c(C(=O)OCC)cnc21			MED (Rattus norvegicus [6]): inactive
CCCCCn1ncc2c(N)c(C(=O)NC(C)C)cnc21		414 nM	minimal effective dose (Rattus norvegicus [5]): 25 mg/kg
CCCCn1ncc2c(N)c(C(=O)OCC)c(C)nc21	40 mg/kg	50 nM	
C=CCOC(=O)c1c(C)nc2c(cnn2CCC#CC)c1N	25 mg/kg	79 nM	
CCOC(=O)c1c(C)nc2c(cnn2CCCC(C)(C)C)c1N		404 nM	NS (Rattus norvegicus [6]): inactive
C#CCOC(=O)c1c(C)nc2c(cnn2CCCCC)c1N	25 mg/kg	89 nM	
CCCCCn1ncc2c(N)c(C(=O)N(C)C)cnc21	12.5 mg/kg		IC50 [3]: Not Active
CCCCCn1ncc2c(N)c(C(=O)OC)c(C)nc21			inhibition [1]: 54%
C=CCCn1ncc2c(N)c(C(=O)OCC=C)c(C)nc21	25 mg/kg	54 nM	
CCOC(=O)c1c(C)nc2c(c(C)nn2CC)c1N			IC50 [7]: Not Active; MED (Rattus norvegicus [6]): inactive
CC#CCNC(=O)c1cnc2c(cnn2CCCCC)c1N	6.3 mg/kg	84 nM	
C=CCNC(=O)c1cnc2c(cnn2CCC#CC)c1NC(=O)CC	1.6 mg/kg		inhibition [10]: 28%
C=CCCOC(=O)c1c(C)nc2c(cnn2CCCCC)c1N		174 nM	MED (Rattus norvegicus [8]): inactive
CCCCCn1ncc2c(N)c(C(=O)OCCCC)c(C)nc21		113 nM	minimal effective dose (Rattus norvegicus [5]): 50 mg/kg
CCCCCn1ncc2c(N)c(C(=O)NC)cnc21	12.5 mg/kg	354 nM	
CNC1=Nc2ccc(Cl)cc2C(c2ccccc2)=[N+]([O-])C1 [CHLORDIAZEPOXIDE]	10 mg/kg	330 nM	
CCCCCn1ncc2c(N)c(C(=O)Nc3ccccc3)cnc21		790 nM	minimal effective dose (Rattus norvegicus [5]): 50 mg/kg
CCOC(=O)c1c(C)nc2c(cnn2CC(C)CC)c1N (stereo unspecified)		391 nM	minimal effective dose (Rattus norvegicus [5]): 25 mg/kg
CCCCCn1ncc2c(N)c(C(=O)NOCC)cnc21	12.5 mg/kg	531 nM	
C=CCNC(=O)c1cnc2c(cnn2CCCCC)c1N	12.5 mg/kg	28 nM	
CCCCCn1ncc2c(N)c(C(=O)N(CC)CCC)cnc21	25 mg/kg		IC50 [3]: Not Active
C=CCCCn1ncc2c(N)c(C(=O)OCC=C)c(C)nc21	25 mg/kg	9.7 nM	
CCCCCn1ncc2c(N)c(C(=O)N3CCC3)cnc21	50 mg/kg	137 nM	
C=CCOC(=O)c1c(C)nc2c(cnn2CCCC)c1N	25 mg/kg	21 nM	
C#CCCCn1ncc2c(N)c(C(=O)OCC)c(C)nc21	25 mg/kg	31 nM	

SMILES	minimal effective dose (Rattus norvegicus [2])	IC50 [4]	further results
CCCCCn1ncc2c(N)c(C(=O)OCCC3CC3)c(C)nc21		51 nM	minimal effective dose (Rattus norvegicus [5]): 50 mg/kg
CCCCCn1ncc2c(N)c(C(=O)N(CC)CC)cnc21	25 mg/kg		IC50 [3]: Not Active
C=CCOC(=O)c1c(C)nc2c(cnn2CCC(C)C)c1N	50 mg/kg	13 nM	
CCOC(=O)c1c(C)nc2c(cnn2CC)c1NC			MED (Rattus norvegicus [6]): inactive
CC#CCCn1ncc2c(N)c(C(=O)NCCC)cnc21	6.3 mg/kg	500 nM	
C#CCCCCn1ncc2c(N)c(C(=O)OCC=C)c(C)nc21	25 mg/kg	8.6 nM	
C#CCCn1ncc2c(N)c(C(=O)OCC=C)c(C)nc21	50 mg/kg	160 nM	
CCOC(=O)c1c(C)nc2c(cnn2CCC(C)(C)C)c1N			inhibition [10]: 38%; minimal effective dose (Rattus norvegicus [8]): inactive
CC#CCCn1ncc2c(N)c(C(=O)N(C)CCC)cnc21	12.5 mg/kg		IC50 [3]: Not Active
C=CCOC(=O)c1c(C)nc2c(cnn2CCC2CC2)c1N	25 mg/kg	16 nM	
C=CCOC(=O)c1c(C)nc2c(cnn2CCCCC)c1N	25 mg/kg	21 nM	
C=CCNC(=O)c1cnc2c(cnn2CCCCC)c1O	50 mg/kg		IC50 [3]: Not Active
CCCCCn1ncc2c(N)c(C(=O)OCc3ccccc3)c(C)nc21		100 nM	MED (Rattus norvegicus [6]): inactive
CCCCCn1ncc2c(N)c(C(=O)O)c(C)nc21			IC50 [7]: Not Active; minimal effective dose (Rattus norvegicus [8]): inactive
CCCn1ncc2c(N)c(C(=O)OCC)c(C)nc21		410 nM	minimal effective dose (Rattus norvegicus [5]): 80 mg/kg
C#CCN(C)C(=O)c1cnc2c(cnn2CCCCC)c1N	6.3 mg/kg		IC50 [3]: Not Active
CCCCNc1c(C(=O)OCC)c(C)nc2c1cnn2CC [TRACAZOLATE]	40 mg/kg		
C=CCN(CC=C)C(=O)c1cnc2c(cnn2CCCCC)c1N	25 mg/kg		IC50 [3]: Not Active
CCCCCn1ncc2c(N)c(C(=O)NCC3CC3)cnc21	6.3 mg/kg	35 nM	
CCCCCn1ncc2c(N)c(C(=O)NCCCC)cnc21	50 mg/kg	80 nM	
C#CCNC(=O)c1cnc2c(cnn2CCCCC)c1N	6.3 mg/kg	60 nM	
CCCCCn1ncc2c(N)c(C(=O)OCC(C)C)c(C)nc21			inhibition [10]: 55%; MED (Rattus norvegicus [6]): inactive
CCCCCn1ncc2c(N)c(C(=O)OCC)c(C)nc21	50 mg/kg	58 nM	
C#CCCCn1ncc2c(N)c(C(=O)OCC3CC3)c(C)nc21	12.5 mg/kg	22 nM	
CCCCCn1ncc2c(N)c(C(=O)NCCC)cnc21	25 mg/kg	89 nM	
C=CCOC(=O)c1c(C)nc2c(cnn2CC=C)c1N	25 mg/kg	112 nM	

From ChEMBL document CHEMBL1124612, “Synthesis and structure-activity relationships of a series of anxioselective pyrazolopyridine ester and amide anxiolytic agents” (J Med Chem, 1989)
